ChEMBL document CHEMBL1165950, “Design and synthesis of new potent anticancer pyrazoles with high FLT3 kinase inhibitory selectivity” (Bioorg Med Chem, 2010)

Key:
Type in all cases: functional
OVCAR-8 [1] = assay: Cytotoxicity against human OVCAR8 cells assessed as cell growth at 10 uM; settings: read-out: Activity
In short: (§1)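 NCI-60 screen: cells grown in RPMI 1640 with 5% FBS and 2 mM L-glutamine, plated at 5000–40,000 cells/well according to doubling time, and preincubated 24 h at 37 °C, 5% CO2. The single 10 µM dose (DMSO stock) was added, then incubated 48 h. Cells were TCA-fixed and stained with 0.4% SRB, read at 515 nm, and growth % calculated against time-zero and control plates.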

786-0 = assay: Cytotoxicity against human 786-0 cells assessed as cell growth at 10 uM; settings: read-out: Activity
In short: (§2)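 Single-dose NCI-60 screen at 10 µM. Cells were grown in RPMI 1640 with 5% FBS and 2 mM L-glutamine, then treated for 48 h at 37 °C. Protein was measured by SRB staining with absorbance at 515 nm. Percentage growth was recorded, and inhibition percentage was calculated as 100 minus growth percentage.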

OVCAR-8 [2] = assay: Cytotoxicity against human OVCAR8 cells assessed as cell growth at 10 uM after 48 hrs by sulforhodamine B assay; settings: OVCAR-8, 48 h, read-out: Activity
HOP-62 = assay: Growth inhibition of human HOP62 cells after 48 hrs by sulforhodamine B assay; settings: HOP-62, 48 h
In short: (§3)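 NCI 60-cell screen, five-dose mode. Cells grown in RPMI 1640 with 5% FBS and 2 mM L-glutamine and plated at 5000-40,000 cells/well according to doubling time. After 24 h preincubation, a Tz plate was TCA-fixed. Five concentrations (10-fold or 1/2 log dilutions) were applied for 48 h at 37 °C. SRB staining read at 515 nm. IC50 taken from [(Ti-Tz)/(C-Tz)]×100 = 50.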

SF-268 = assay: Growth inhibition of human SF268 cells after 48 hrs by sulforhodamine B assay; settings: SF-268, 48 h; for CC50: read-out: LC50 (the source's name); in short: as §3
COLO 205 [3] = assay: Growth inhibition of human COLO205 cells after 48 hrs by sulforhodamine B assay; settings: COLO 205, 48 h; for CC50: read-out: LC50 (the source's name)
In short: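 NCI five-dose SRB assay in RPMI 1640 with 5% FBS and 2 mM L-glutamine. Cells were preincubated 24 h, then exposed 48 h at 37 °C to five concentrations (10-fold or half-log serial dilutions from DMSO stocks). TCA fixation, SRB staining, and absorbance at 515 nm followed. IC50 was taken where [(Ti−Tz)/(C−Tz)]×100 = 50, with Tz as time-zero cell density.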

Malme-3M = assay: Cytotoxicity against human MALME-3M cells assessed as cell growth at 100 nM after 48 hrs by sulforhodamine B assay; settings: read-out: Activity
U-251 [4] = assay: Growth inhibition of human U251 cells after 48 hrs by sulforhodamine B assay; settings: U-251, 48 h; for CC50: read-out: LC50 (the source's name); in short: as §3
SR = assay: Cytotoxicity against human SR cells assessed as cell growth at 10 uM after 48 hrs by sulforhodamine B assay; settings: read-out: Activity
NCI/ADR-RES = assay: Cytotoxicity against human NCI/ADR-RES cells assessed as cell growth at 10 uM; settings: read-out: Activity; in short: as §1
RXF 393 = assay: Cytotoxicity against human RXF393 cells assessed as cell growth at 0.01 uM after 48 hrs by sulforhodamine B assay; settings: RXF 393, 48 h, read-out: Activity
UACC-257 = assay: Cytotoxicity against human UACC257 cells assessed as cell growth at 0.001 uM after 48 hrs by sulforhodamine B assay; settings: UACC-257, 48 h, read-out: Activity
UACC-62 = assay: Cytotoxicity against human UACC62 cells assessed as cell growth at 0.01 uM after 48 hrs by sulforhodamine B assay; settings: UACC-62, 48 h, read-out: Activity
A549 = assay: Cytotoxicity against human A549 cells assessed as cell growth at 1 uM after 48 hrs by sulforhodamine B assay; settings: A549, 48 h, read-out: Activity
In short: (§4)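 NCI-60 five-dose screen. Cells were grown in RPMI 1640 with 5% FBS and 2 mM L-glutamine, plated at 5000–40,000 cells/well and preincubated for 24 h. Time-zero plates were TCA-fixed. DMSO-solubilized drug was added at five concentrations (10-fold or ½-log serial dilutions) for 48 h at 37 °C, 5% CO2. Cells were TCA-fixed, stained with 0.4% SRB and read at 515 nm. Percent growth used time-zero, control and test absorbances.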

HCC 2998 = assay: Cytotoxicity against human HCC2998 cells assessed as cell growth at 0.01 uM after 48 hrs by sulforhodamine B assay; settings: HCC 2998, 48 h, read-out: Activity
CCRF-CEM = assay: Cytotoxicity against human CCRF-CEM cells assessed as cell growth at 0.01 uM after 48 hrs by sulforhodamine B assay; settings: read-out: Activity; in short: as §4
HCT-116 = assay: Cytotoxicity against human HCT116 cells assessed as cell growth at 0.01 uM after 48 hrs by sulforhodamine B assay; settings: HCT-116, 48 h, read-out: Activity
SNB-75 = assay: Cytotoxicity against human SNB75 cells assessed as cell growth at 0.001 uM after 48 hrs by sulforhodamine B assay; settings: SNB-75, 48 h, read-out: Activity
SK-OV-3 = assay: Growth inhibition of human SKOV3 cells after 48 hrs by sulforhodamine B assay; settings: SK-OV-3, 48 h; for CC50: read-out: LC50 (the source's name); in short: as §3
K562 = assay: Cytotoxicity against human K562 cells assessed as cell growth at 10 uM; settings: read-out: Activity; in short: as §2
A498 = assay: Cytotoxicity against human A498 cells assessed as cell growth at 100 nM after 48 hrs by sulforhodamine B assay; settings: A498, 48 h, read-out: Activity; in short: as §4
OVCAR-5 = assay: Cytotoxicity against human OVCAR5 cells assessed as cell growth at 0.001 uM after 48 hrs by sulforhodamine B assay; settings: OVCAR-5, 48 h, read-out: Activity
U-251 [5] = assay: Cytotoxicity against human U251 cells assessed as cell growth at 0.01 uM after 48 hrs by sulforhodamine B assay; settings: U-251, 48 h, read-out: Activity
SNB-19 = assay: Cytotoxicity against human SNB19 cells assessed as cell growth at 10 uM after 48 hrs by sulforhodamine B assay; settings: SNB-19, 48 h, read-out: Activity
SK-MEL-5 = assay: Cytotoxicity against human SK-MEL-5 cells assessed as cell growth at 0.001 uM after 48 hrs by sulforhodamine B assay; settings: SK-MEL-5, 48 h, read-out: Activity
SF-295 = assay: Cytotoxicity against human SF295 cells assessed as cell growth at 1 uM after 48 hrs by sulforhodamine B assay; settings: SF-295, 48 h, read-out: Activity
COLO 205 [6] = assay: Cytotoxicity against human COLO205 cells assessed as cell growth at 0.001 uM after 48 hrs by sulforhodamine B assay; settings: COLO 205, 48 h, read-out: Activity; in short: as §4

Structure (SMILES) | growth at 10 µM (OVCAR-8 [1]) [%] | growth at 10 µM (786-0) [%] | growth at 10 µM (OVCAR-8 [2]) [%] | GI50 (HOP-62) [µM] | LC50 (50% lethal concentration) (HOP-62) [µM] | TGI (HOP-62) [µM] | GI50 (SF-268) [µM] | TGI (SF-268) [µM] | CC50 (SF-268) [µM] | GI50 (COLO 205 [3]) [µM] | TGI (COLO 205 [3]) [µM] | CC50 (COLO 205 [3]) [µM] | growth at 0.1 µM (Malme-3M) [%] | GI50 (U-251 [4]) [µM] | TGI (U-251 [4]) [µM] | CC50 (U-251 [4]) [µM] | growth at 10 µM (SR) [%] | growth at 10 µM (NCI/ADR-RES) [%] | growth at 0.01 µM (RXF 393) [%] | growth at 0.001 µM (UACC-257) [%] | also measured
COc1cc(C)cc(-c2nn(CC#N)cc2-c2ccnc(-c3ccc(N(C)C)cc3)c2)c1 | 12 | 5.8 | -8 | 0.39 | > 100 | 18.7 | 0.478 | 8.9 | > 100 | 0.32 | 7.69 | 3.91 | 46 | 0.415 | 5.86 | > 100 | 8 | -28 | 103 | 90 | growth at 0.01 µM (UACC-62): 86%; growth at 1 µM (A549): 14%; growth at 0.01 µM (HCC 2998): 107%; growth at 0.01 µM (CCRF-CEM): 100%; growth at 0.01 µM (HCT-116): 97%; growth at 0.001 µM (SNB-75): 95%; GI50 (SK-OV-3): 0.304 µM; TGI (SK-OV-3): 0.882 µM; CC50 (SK-OV-3): > 100 µM; growth at 10 µM (K562): 9.86%; growth at 0.1 µM (A498): -8%; growth at 0.001 µM (OVCAR-5): 98%; growth at 0.01 µM (U-251 [5]): 105%; growth at 10 µM (SNB-19): 9%; growth at 0.001 µM (SK-MEL-5): 99%; growth at 1 µM (SF-295): -7%; growth at 0.001 µM (COLO 205 [6]): 107%
Cc1cc(O)cc(-c2nn(CC#N)cc2-c2ccnc(-c3ccc(N(C)C)cc3)c2)c1 | 45 | 26.2 | -5 | 2.82 | > 100 | 23.4 | 3.55 | 16.9 | 77.9 | 1.95 | 4.13 | 87.8 | 94 | 3.14 | 12.9 | 61.3 | 4 | 6.33 | 104 | 96 | growth at 0.01 µM (UACC-62): 96%; growth at 1 µM (A549): 23%; growth at 0.01 µM (HCC 2998): 88%; growth at 0.01 µM (CCRF-CEM): 96%; growth at 0.01 µM (HCT-116): 98%; growth at 0.001 µM (SNB-75): 83%; GI50 (SK-OV-3): 2.85 µM; TGI (SK-OV-3): 8.03 µM; CC50 (SK-OV-3): > 100 µM; growth at 10 µM (K562): 19.5%; growth at 0.1 µM (A498): 92%; growth at 0.001 µM (OVCAR-5): 96%; growth at 0.01 µM (U-251 [5]): 94%; growth at 10 µM (SNB-19): -15%; growth at 0.001 µM (SK-MEL-5): 92%; growth at 1 µM (SF-295): -5%; growth at 0.001 µM (COLO 205 [6]): 109%
COc1cc(C)cc(-c2nn(CC#N)cc2-c2ccc(-c3cccc(C(C)=O)c3)nc2)c1 | 31.4 | 18 | -11 | 3.07 | > 100 | 36.9 | 4.07 | 81.4 | > 100 | 1.85 | 4.13 | 9.2 | 66 | 3.17 | 13.5 | > 100 | 28 | -25.8 | 89 | 94 | growth at 0.01 µM (UACC-62): 90%; growth at 1 µM (A549): 21%; growth at 0.01 µM (HCC 2998): 87%; growth at 0.01 µM (CCRF-CEM): 94%; growth at 0.01 µM (HCT-116): 93%; growth at 0.001 µM (SNB-75): 82%; GI50 (SK-OV-3): 3.13 µM; TGI (SK-OV-3): 9.1 µM; CC50 (SK-OV-3): > 100 µM; growth at 10 µM (K562): 16.4%; growth at 0.1 µM (A498): 53%; growth at 0.001 µM (OVCAR-5): 74%; growth at 0.01 µM (U-251 [5]): 92%; growth at 10 µM (SNB-19): 19%; growth at 0.001 µM (SK-MEL-5): 95%; growth at 1 µM (SF-295): 16%; growth at 0.001 µM (COLO 205 [6]): 103%
